Assays:
U2OS [1] = assay: Incucyte cell viability with U2OS; format: toxicity, cell-based; conditions: human, 10 µM, compound concentration 10 uM; also: filed as whole numbers so only -1 and 0 and 1 occur
U2OS [2] = assay: Multiplex assay against U2OS; format: toxicity, cell-based; conditions: human
Summary of the method: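 Live cells carried four stains from seeding: Hoechst33342, BioTracker Green Microtubule Cytoskeleton Dye, MitoTracker Red and Annexin V Alexa Fluor 680. They were imaged on a CQ1 microscope at 37°C and 5% CO2 after compound addition. Using CellPathfinder machine-learning gating, cells were split into Hoechst high-intensity objects or normal cells, normal cells into healthy, pyknosed or fragmented nuclei, and pyknosed cells into mitotic or apoptotic; tubulin, mitochondrial-mass and membrane-permeability phenotypes are per cents of healthy-nucleus cells.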

[3] = 12 h, 1 µM, compound concentration 1 uM, replicate 1
[4] = 12 h, 1 µM, compound concentration 1 uM, replicate 2
[5] = 12 h, 10 µM, compound concentration 10 uM, replicate 1
[6] = 12 h, 10 µM, compound concentration 10 uM, replicate 2
[7] = 24 h, 1 µM, compound concentration 1 uM, replicate 1
[8] = 24 h, 1 µM, compound concentration 1 uM, replicate 2
[9] = 24 h, 10 µM, compound concentration 10 uM, replicate 1
[10] = 24 h, 10 µM, compound concentration 10 uM, replicate 2

In the case of `CCOc1cc(N2CCC(O)CC2)ccc1Nc1ncc2c(n1)N(C1CCCC1)CCC(=O)N2C`, the “Growth Rate” value (U2OS [1]; 0 h, replicate number 2, timepoint 0 hours) is reported as 0, the “Growth Rate” value (U2OS [1]; 6 h, replicate number 1, timepoint 6 hours) is reported as 0 and the “Growth Rate” value (U2OS [1]; 12 h, replicate number 1, timepoint 12 hours) is reported as 1. For the same compound, the “Growth Rate” value (U2OS [1]; 12 h, replicate number 2, timepoint 12 hours) was 0, the “Growth Rate” value (U2OS [1]; 18 h, replicate number 1, timepoint 18 hours) was 0 and the “Growth Rate” value (U2OS [1]; 24 h, replicate number 1, timepoint 24 hours) was 0. For the same compound, the “Population Apoptotic (%)” value (U2OS [2]; [3]) was 46%, the “Population Fragmented Nuclei (%)” value (U2OS [2]; [3]) was 5% and the “Population Healthy Nuclei (%)” value (U2OS [2]; [3]) was 86%. For the same compound, the “Population Hoechst High Intensity Objects (%)” value (U2OS [2]; [3]) was 4%, the “Population Membrane Permeable-Phenotype (%)” value (U2OS [2]; [3]) was 16% and the “Population Mitochondria Different-Phenotype (%)” value (U2OS [2]; [3]) was 14%. For the same compound, the “Population Mitotic Cells (%)” value (U2OS [2]; [3]) was 53%, the “Population Normal (%)” value (U2OS [2]; [3]) was 95% and the “Population Pyknosed Nuclei (%)” value (U2OS [2]; [3]) was 8%. For the same compound, the “Population Tubulin-Different-Phenotype (%)” value (U2OS [2]; [3]) was 18%, the “Population Apoptotic (%)” value (U2OS [2]; [4]) was 50% and the “Population Fragmented Nuclei (%)” value (U2OS [2]; [4]) was 8%. The “Population Healthy Nuclei (%)” value (U2OS [2]; [4]) was 89%, the “Population Hoechst High Intensity Objects (%)” value (U2OS [2]; [4]) was 7% and the “Population Membrane Permeable-Phenotype (%)” value (U2OS [2]; [4]) was 18%. For the same compound, the “Population Mitochondria Different-Phenotype (%)” value (U2OS [2]; [4]) was 16%, the “Population Mitotic Cells (%)” value (U2OS [2]; [4]) was 50% and the “Population Normal (%)” value (U2OS [2]; [4]) was 92%. For the same compound, the “Population Pyknosed Nuclei (%)” value (U2OS [2]; [4]) was 2%, the “Population Tubulin-Different-Phenotype (%)” value (U2OS [2]; [4]) was 17% and the “Population Apoptotic (%)” value (U2OS [2]; [5]) was 27%. The “Population Fragmented Nuclei (%)” value (U2OS [2]; [5]) was 4%, the “Population Healthy Nuclei (%)” value (U2OS [2]; [5]) was 89% and the “Population Hoechst High Intensity Objects (%)” value (U2OS [2]; [5]) was 1%. The “Population Membrane Permeable-Phenotype (%)” value (U2OS [2]; [5]) was 5%, the “Population Mitochondria Different-Phenotype (%)” value (U2OS [2]; [5]) was 24% and the “Population Mitotic Cells (%)” value (U2OS [2]; [5]) was 72%. For the same compound, the “Population Normal (%)” value (U2OS [2]; [5]) was 98%, the “Population Pyknosed Nuclei (%)” value (U2OS [2]; [5]) was 5% and the “Population Tubulin-Different-Phenotype (%)” value (U2OS [2]; [5]) was 28%. The “Population Apoptotic (%)” value (U2OS [2]; [6]) was 33%, the “Population Fragmented Nuclei (%)” value (U2OS [2]; [6]) was 7% and the “Population Healthy Nuclei (%)” value (U2OS [2]; [6]) was 90%. The “Population Hoechst High Intensity Objects (%)” value (U2OS [2]; [6]) was 8%, the “Population Membrane Permeable-Phenotype (%)” value (U2OS [2]; [6]) was 7% and the “Population Mitochondria Different-Phenotype (%)” value (U2OS [2]; [6]) was 33%. The “Population Mitotic Cells (%)” value (U2OS [2]; [6]) was 66%, the “Population Normal (%)” value (U2OS [2]; [6]) was 91% and the “Population Pyknosed Nuclei (%)” value (U2OS [2]; [6]) was 2%. The “Population Tubulin-Different-Phenotype (%)” value (U2OS [2]; [6]) was 27%, the “Population Fragmented Nuclei (%)” value (U2OS [2]; [7]) was 7% and the “Population Healthy Nuclei (%)” value (U2OS [2]; [7]) was 87%. For the same compound, the “Population Hoechst High Intensity Objects (%)” value (U2OS [2]; [7]) was 2%, the “Population Membrane Permeable-Phenotype (%)” value (U2OS [2]; [7]) was 8% and the “Population Mitochondria Different-Phenotype (%)” value (U2OS [2]; [7]) was 17%. For the same compound, the “Population Normal (%)” value (U2OS [2]; [7]) was 97%, the “Population Tubulin-Different-Phenotype (%)” value (U2OS [2]; [7]) was 18% and the “Population Apoptotic (%)” value (U2OS [2]; [8]) was 60%. The “Population Fragmented Nuclei (%)” value (U2OS [2]; [8]) was 10%, the “Population Healthy Nuclei (%)” value (U2OS [2]; [8]) was 85% and the “Population Hoechst High Intensity Objects (%)” value (U2OS [2]; [8]) was 6%. For the same compound, the “Population Membrane Permeable-Phenotype (%)” value (U2OS [2]; [8]) was 11%, the “Population Mitochondria Different-Phenotype (%)” value (U2OS [2]; [8]) was 20% and the “Population Mitotic Cells (%)” value (U2OS [2]; [8]) was 40%. The “Population Normal (%)” value (U2OS [2]; [8]) was 93%, the “Population Pyknosed Nuclei (%)” value (U2OS [2]; [8]) was 4% and the “Population Tubulin-Different-Phenotype (%)” value (U2OS [2]; [8]) was 20%. The “Population Apoptotic (%)” value (U2OS [2]; [9]) was 44%, the “Population Fragmented Nuclei (%)” value (U2OS [2]; [9]) was 3% and the “Population Healthy Nuclei (%)” value (U2OS [2]; [9]) was 93%. For the same compound, the “Population Hoechst High Intensity Objects (%)” value (U2OS [2]; [9]) was 1%, the “Population Membrane Permeable-Phenotype (%)” value (U2OS [2]; [9]) was 5% and the “Population Mitochondria Different-Phenotype (%)” value (U2OS [2]; [9]) was 22%. For the same compound, the “Population Mitotic Cells (%)” value (U2OS [2]; [9]) was 55%, the “Population Normal (%)” value (U2OS [2]; [9]) was 98% and the “Population Pyknosed Nuclei (%)” value (U2OS [2]; [9]) was 3%. The “Population Tubulin-Different-Phenotype (%)” value (U2OS [2]; [9]) was 24%, the “Population Apoptotic (%)” value (U2OS [2]; [10]) was 20% and the “Population Fragmented Nuclei (%)” value (U2OS [2]; [10]) was 9%. For the same compound, the “Population Healthy Nuclei (%)” value (U2OS [2]; [10]) was 87%, the “Population Hoechst High Intensity Objects (%)” value (U2OS [2]; [10]) was 7% and the “Population Membrane Permeable-Phenotype (%)” value (U2OS [2]; [10]) was 2%. For the same compound, the “Population Mitochondria Different-Phenotype (%)” value (U2OS [2]; [10]) was 24%, the “Population Mitotic Cells (%)” value (U2OS [2]; [10]) was 80% and the “Population Normal (%)” value (U2OS [2]; [10]) was 92%. For the same compound, the “Population Pyknosed Nuclei (%)” value (U2OS [2]; [10]) was 2% and the “Population Tubulin-Different-Phenotype (%)” value (U2OS [2]; [10]) was 38%.
